According to ChEMBL document CHEMBL4825663 (J Med Chem, 2021):

Key:
[1] = molecular target: Cytochrome P450 3A5 (Homo sapiens, UniProt P20815); assay: Drug metabolism assessed as human CYP3A5-mediated metabolism; format: ADME; conditions: recombinant enzyme
[2] = Toxicity in Sprague-Dawley rat assessed as histiocytosis in lymph nodes at 10 to 50 mg/kg, po and measured after 4 to 13 weeks; format: organism-based, Lymph node; conditions: in vivo, dose lower 10 mg/kg, time lower 4 weeks, dose upper 50 mg/kg, time upper 13 weeks
[3] = molecular target: T1, Solute carrier organic anion transporter family member 1B3 (Homo sapiens, UniProt Q9NPD5); assay: Inhibition of human OATP1B3 assessed as reduction in intracellular probe substrate accumulation upto 100 uM by microplate scintillation counter analysis relative to control; format: cell-based
T1 sequence (Q9NPD5 whole entry): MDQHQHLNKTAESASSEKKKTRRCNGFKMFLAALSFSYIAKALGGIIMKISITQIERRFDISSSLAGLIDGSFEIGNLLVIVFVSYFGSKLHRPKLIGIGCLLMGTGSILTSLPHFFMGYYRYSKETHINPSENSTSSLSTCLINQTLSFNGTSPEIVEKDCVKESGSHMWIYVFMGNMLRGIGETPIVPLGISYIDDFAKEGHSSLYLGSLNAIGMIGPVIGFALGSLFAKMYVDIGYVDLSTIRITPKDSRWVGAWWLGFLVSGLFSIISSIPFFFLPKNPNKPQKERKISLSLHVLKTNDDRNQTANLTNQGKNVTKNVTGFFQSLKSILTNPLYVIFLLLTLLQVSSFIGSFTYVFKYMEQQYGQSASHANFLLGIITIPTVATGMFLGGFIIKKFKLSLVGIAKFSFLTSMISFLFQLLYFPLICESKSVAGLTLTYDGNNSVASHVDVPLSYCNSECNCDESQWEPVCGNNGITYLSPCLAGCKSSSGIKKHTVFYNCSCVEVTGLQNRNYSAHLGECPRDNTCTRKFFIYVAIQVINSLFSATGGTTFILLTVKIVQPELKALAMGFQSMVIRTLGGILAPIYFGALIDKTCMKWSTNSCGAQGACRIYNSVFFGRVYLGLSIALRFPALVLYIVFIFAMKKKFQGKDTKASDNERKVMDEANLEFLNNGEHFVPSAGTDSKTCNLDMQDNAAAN
Method in brief: (§1)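 Cellular uptake-inhibition assays used Chinese hamster ovary, HEK293 or MDCKII cells stably expressing the respective human SLC transporter, run alongside the corresponding control cells. Inhibitor was tested at concentrations up to 100 μM.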

[4] = Drug distribution in Sprague-Dawley rat liver; format: ADME, tissue-based; conditions: in vivo
[5] = molecular target: ATP-binding cassette sub-family C member 2 (Homo sapiens, UniProt Q92887); assay: Inhibition of sulfasalazine-stimulated MRP2 ATPase activity (unknown origin) in presence of GSH
[6] = AUClast in Beagle dog at 10 mg/kg, po measured upto 48 hrs by LC-MS/MS analysis; format: ADME, organism-based, Canis lupus familiaris; set-up: route oral, dose 10 mg/kg, time <=48; conditions: in vivo
Method in brief: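 Single dose in male Sprague-Dawley rats and male Beagle dogs (n = 3 per species), given 3 mg/kg IV or 10 mg/kg PO. Plasma was sampled to derive Cmax, Tmax, T1/2 and AUClast by each route. Oral bioavailability (F) was calculated from the PO and IV AUClast.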

[7] = molecular target: T2, Solute carrier family 22 member 6 (Homo sapiens, UniProt Q4U2R8); assay: Inhibition of human OAT1 assessed as reduction in intracellular probe substrate accumulation upto 100 uM by microplate scintillation counter analysis relative to control; format: cell-based; method in brief: as §1
T2 sequence (Q4U2R8 whole entry): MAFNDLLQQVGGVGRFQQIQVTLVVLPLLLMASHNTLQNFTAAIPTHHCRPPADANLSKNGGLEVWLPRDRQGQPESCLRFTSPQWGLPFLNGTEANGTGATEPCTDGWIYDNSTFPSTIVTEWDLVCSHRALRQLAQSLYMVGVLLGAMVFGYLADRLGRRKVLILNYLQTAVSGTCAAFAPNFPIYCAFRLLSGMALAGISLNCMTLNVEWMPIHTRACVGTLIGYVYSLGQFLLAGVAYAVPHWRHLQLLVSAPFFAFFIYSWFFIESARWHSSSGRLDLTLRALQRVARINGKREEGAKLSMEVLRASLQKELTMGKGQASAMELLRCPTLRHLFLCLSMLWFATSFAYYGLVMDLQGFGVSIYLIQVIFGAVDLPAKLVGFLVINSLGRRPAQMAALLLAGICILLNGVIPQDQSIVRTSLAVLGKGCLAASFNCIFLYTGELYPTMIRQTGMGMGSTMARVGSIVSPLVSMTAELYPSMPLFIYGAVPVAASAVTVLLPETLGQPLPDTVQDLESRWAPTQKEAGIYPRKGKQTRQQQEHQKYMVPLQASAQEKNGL

[8] = molecular target: Cytochrome P450 3A4 (Homo sapiens, UniProt P08684); assay: Drug metabolism assessed as human CYP3A4-mediated metabolism; format: ADME; conditions: recombinant enzyme
[9] = Toxicity in athymic nude mouse xenografted with human MDA-MB-231 cells assessed as reduction in body weight at 20 mg/kg, po administered every other day for 4 doses in presence of 8 mg/kg encequidar and monitored for 70 to 82 days; format: organism-based; conditions: in vivo, time 70-82 day
Method in brief: (§2)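 Female athymic NCr-nu mice (n = 10/group) bearing subcutaneous MDA-MB-231 xenografts were treated from day 8. […] Individual body weights were monitored for 82 days after implantation.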

[10] = tested on: NCI-H460; assay: Antitumor activity against human NCI-H460 cells xenografted in athymic nude mouse assessed as median tumor growth delay at 40 mg/kg, po administered every other day for 4 doses in presence of 16 mg/kg encequidar and monitored for 48 days; format: functional; conditions: time 48 day
Method in brief: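 Female athymic NCr-nu mice carried subcutaneous NCI-H460 xenografts. […] Tumor weights and body weights were followed for 48 days after implantation. Read-out was median tumor growth delay.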

[11] = Ratio of drug concentration in BALB/c mouse small intestine to plasma at 20 mg/kg, po measured upto 24 hrs in presence of 10 mg/kg encequidar by LC-MS/MS analysis; format: ADME, organism-based
[12] = Toxicity in athymic nude mouse xenografted with human MDA-MB-231 cells assessed as reduction in body weight at 40 mg/kg, po administered every other day for 4 doses in presence of 16 mg/kg encequidar and monitored for 70 to 82 days; format: organism-based; set-up: scale not given: the % may be the effect or the level left; conditions: in vivo, time 70-82 day; method in brief: as §2
[13] = Drug distribution in Sprague-Dawley rat liver at 20 mg/kg, po measured upto 168 hrs in presence of 10 mg/kg encequidar by LC-MS/MS analysis; format: ADME, organism-based; conditions: in vivo
[14] = tested on: MDA-MB-231; assay: Antitumor activity against human MDA-MB-231 cells xenografted in athymic nude mouse assessed as reduction in median number of days for tumor to reach two tumor mass doubling at 20 mg/kg, po administered every other day for 4 doses in presence of 8 mg/kg encequidar and monitored for 70 to 82 days (reference value: 13.1 day); format: functional; conditions: time 70-82 day
[15] = Ratio of drug concentration in BALB/c mouse lung to plasma at 20 mg/kg, po measured upto 24 hrs in presence of 10 mg/kg encequidar by LC-MS/MS analysis; format: ADME, organism-based
[16] = tested on: MDA-MB-231; assay: Antitumor activity against human MDA-MB-231 cells xenografted in athymic nude mouse assessed as reduction in median number of days for tumor to reach two tumor mass doubling at 18 mg/kg, iv administered every other day for 4 doses and monitored for 70 to 82 days (reference value: 13.1 day); format: functional; conditions: time 70-82 day

Chain of Cytochrome P450 3A5 (P20815 whole entry): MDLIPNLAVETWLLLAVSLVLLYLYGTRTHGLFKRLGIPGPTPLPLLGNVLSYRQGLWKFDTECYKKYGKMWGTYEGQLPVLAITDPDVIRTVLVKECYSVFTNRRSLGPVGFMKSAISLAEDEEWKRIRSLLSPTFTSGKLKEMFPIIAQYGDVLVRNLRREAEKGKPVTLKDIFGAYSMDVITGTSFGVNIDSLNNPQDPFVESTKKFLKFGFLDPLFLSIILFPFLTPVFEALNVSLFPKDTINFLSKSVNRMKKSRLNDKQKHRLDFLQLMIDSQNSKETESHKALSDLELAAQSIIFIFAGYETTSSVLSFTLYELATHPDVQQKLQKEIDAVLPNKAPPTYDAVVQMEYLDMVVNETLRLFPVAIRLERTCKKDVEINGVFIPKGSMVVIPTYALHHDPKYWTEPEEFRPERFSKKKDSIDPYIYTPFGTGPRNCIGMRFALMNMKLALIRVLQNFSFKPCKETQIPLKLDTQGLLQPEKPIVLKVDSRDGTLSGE
Chain of Cytochrome P450 3A4 (P08684 whole entry): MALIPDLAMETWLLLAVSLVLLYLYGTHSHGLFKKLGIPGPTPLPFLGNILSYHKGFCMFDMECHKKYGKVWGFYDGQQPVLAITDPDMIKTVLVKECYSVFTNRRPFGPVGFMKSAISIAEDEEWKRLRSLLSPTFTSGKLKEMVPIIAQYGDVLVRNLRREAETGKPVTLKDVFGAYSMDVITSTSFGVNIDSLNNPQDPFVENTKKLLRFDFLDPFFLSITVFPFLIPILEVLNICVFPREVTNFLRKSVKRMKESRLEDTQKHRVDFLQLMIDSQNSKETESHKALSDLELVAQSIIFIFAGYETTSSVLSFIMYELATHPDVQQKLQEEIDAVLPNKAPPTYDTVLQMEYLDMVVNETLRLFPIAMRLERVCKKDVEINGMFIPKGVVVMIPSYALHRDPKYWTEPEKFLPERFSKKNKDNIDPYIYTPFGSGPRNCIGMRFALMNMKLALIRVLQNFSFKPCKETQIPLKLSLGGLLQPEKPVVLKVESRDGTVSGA
Chain of ATP-binding cassette sub-family C member 2 (Q92887 whole entry): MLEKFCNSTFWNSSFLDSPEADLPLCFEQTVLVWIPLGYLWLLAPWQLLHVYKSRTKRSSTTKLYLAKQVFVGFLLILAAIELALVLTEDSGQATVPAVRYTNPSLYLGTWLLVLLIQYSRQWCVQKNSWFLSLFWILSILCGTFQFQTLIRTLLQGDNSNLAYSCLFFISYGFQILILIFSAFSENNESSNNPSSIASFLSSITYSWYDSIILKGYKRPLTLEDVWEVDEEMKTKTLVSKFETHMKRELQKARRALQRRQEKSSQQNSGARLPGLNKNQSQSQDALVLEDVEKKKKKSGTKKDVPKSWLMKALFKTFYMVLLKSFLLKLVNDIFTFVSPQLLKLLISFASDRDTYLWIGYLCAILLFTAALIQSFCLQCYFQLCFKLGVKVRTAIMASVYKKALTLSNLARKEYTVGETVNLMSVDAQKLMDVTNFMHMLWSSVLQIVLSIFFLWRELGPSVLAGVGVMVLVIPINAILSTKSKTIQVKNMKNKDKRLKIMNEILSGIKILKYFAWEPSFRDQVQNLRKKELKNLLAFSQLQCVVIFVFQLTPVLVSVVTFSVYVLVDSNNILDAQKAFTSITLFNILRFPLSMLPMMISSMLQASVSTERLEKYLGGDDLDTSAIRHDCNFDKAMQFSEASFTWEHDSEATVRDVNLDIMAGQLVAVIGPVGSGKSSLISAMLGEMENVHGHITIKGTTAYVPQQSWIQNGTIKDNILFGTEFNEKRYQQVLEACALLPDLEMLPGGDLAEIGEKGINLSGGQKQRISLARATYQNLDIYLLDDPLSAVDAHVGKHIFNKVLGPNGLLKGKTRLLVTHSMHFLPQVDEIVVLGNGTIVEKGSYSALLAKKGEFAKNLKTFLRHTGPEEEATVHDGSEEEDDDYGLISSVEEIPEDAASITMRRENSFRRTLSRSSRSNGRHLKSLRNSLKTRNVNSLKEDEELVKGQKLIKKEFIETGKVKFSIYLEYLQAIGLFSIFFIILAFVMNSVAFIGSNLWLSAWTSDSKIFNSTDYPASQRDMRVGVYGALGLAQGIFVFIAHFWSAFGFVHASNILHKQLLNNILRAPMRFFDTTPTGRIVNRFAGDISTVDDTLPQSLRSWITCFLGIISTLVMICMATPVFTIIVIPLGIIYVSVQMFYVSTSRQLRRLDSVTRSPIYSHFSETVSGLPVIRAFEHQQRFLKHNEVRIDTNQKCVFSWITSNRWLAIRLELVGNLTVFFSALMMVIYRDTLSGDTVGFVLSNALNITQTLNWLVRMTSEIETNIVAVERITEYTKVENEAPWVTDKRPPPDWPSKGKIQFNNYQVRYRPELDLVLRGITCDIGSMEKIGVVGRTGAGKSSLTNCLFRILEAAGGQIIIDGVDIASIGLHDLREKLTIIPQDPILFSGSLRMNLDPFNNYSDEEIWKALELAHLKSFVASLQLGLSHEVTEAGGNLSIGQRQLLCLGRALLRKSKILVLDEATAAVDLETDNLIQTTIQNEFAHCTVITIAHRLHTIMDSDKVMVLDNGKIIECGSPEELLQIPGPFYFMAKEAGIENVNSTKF

Row | Drug metabolism [1] | inhibition (INH) [3] [%] | Drug uptake [4] | IC50 [5] [µM] | AUC(0-t) at 48 h [6] [ng·h/mL] | inhibition (INH) [7] [%] | Drug metabolism [8] | SMILES | Activity [2] | Activity [9] | Time [10] [days] | Kp at 24 h [11] | Activity [12] [%] | Drug uptake [13] | Time [14] [days] | Kp at 24 h [15] | Time [16] [days]
1 | Metabolite_Detected | < 50 | Active | > 100 | 724 | < 50 | Metabolite_Detected | COc1cc2c(cc1OC)CN(CCc1ccc(-n3nnc(-c4cc(OC)c(OC)cc4NC(=O)c4cc(=O)c5ccccc5o4)n3)cc1)CC2 | Toxic |  |  |  |  |  |  |  | 
2 |  |  |  |  |  |  |  | CC(=O)O[C@H]1C(=O)[C@@]2(C)[C@H]([C@H](OC(=O)c3ccccc3)[C@]3(O)C[C@H](OC(=O)[C@H](O)[C@@H](NC(=O)c4ccccc4)c4ccccc4)C(C)=C1C3(C)C)[C@]1(OC(C)=O)CO[C@@H]1C[C@@H]2O [PACLITAXEL] |  | Non-Toxic | 8.7 | > 1 | 5 | Active | 15.1 | > 1 | >69
